According to ChEMBL document CHEMBL2434966, “Novel N-4-piperazinyl-ciprofloxacin-chalcone hybrids: synthesis, physicochemical properties, anticancer and topoisomerase I and II inhibitory activity” (Eur J Med Chem, 2013):

What was measured:
Format in all cases: functional
[1] = test system: OVCAR-5; assay: Growth inhibition of human OVCAR5 cells after 48 hrs by sulforhodamine B assay; settings: OVCAR-5, 48 h
Summary of the method: (§1)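 NCI five-dose screen on the full 60-cell-line panel. Cells were given 10-fold dilutions from 10^-4 to 10^-8 M with continuous 48 h exposure, and growth was read by SRB staining. Percent growth was taken from time-zero, control and treated absorbances. GI50, TGI and LC50 were then derived, the GI50 being the concentration that gives a 50% lower net protein increase than control.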

[2] = test system: BT-549; assay: Growth inhibition of human BT549 cells after 48 hrs by sulforhodamine B assay; settings: BT-549, 48 h
Summary of the method: (§2)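 NCI 60-panel five-dose test at 10-fold dilutions, 10^-4 to 10^-8 M, with 48 h continuous exposure and SRB protein read-out. Percent growth derived from time-zero, untreated-control and treated absorbances. GI50 is the concentration where [(Ti-Tz)/(C-Tz)]×100 = 50. TGI is taken at Ti = Tz. LC50 is taken at [(Ti-Tz)/Tz]×100 = -50.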

[3] = test system: A498; assay: Growth inhibition of human A498 cells assessed as cell growth at 10^-5 M after 48 hrs by sulforhodamine B assay; settings: A498, 48 h, read-out: Activity
Summary of the method: (§3)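 NCI 60-cell-line primary screen. Single concentration of 10^-5 M, 48 h incubation. End point by sulforhodamine B protein staining read spectrophotometrically. Reported as percent growth of treated cells relative to untreated control cells.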

[4] = test system: DU-145; assay: Growth inhibition of human DU145 cells assessed as cell growth at 10^-5 M after 48 hrs by sulforhodamine B assay; settings: DU-145, 48 h, read-out: Activity; summary of the method: as §3
[5] = Growth inhibition of human NCI-ADR-RES cells assessed as cell growth at 10^-5 M after 48 hrs by sulforhodamine B assay; settings: read-out: Activity
Summary of the method: (§4)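 NCI 60-cell-line primary one-dose screen. Cells were exposed to a single 10^-5 M concentration for 48 h. The end point was sulforhodamine B protein staining, read spectrophotometrically. Results are reported as percent growth of treated cells relative to untreated control cells.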

[6] = test system: CCRF-CEM; assay: Growth inhibition of human CCRF-CEM cells assessed as cell growth at 10^-5 M after 48 hrs by sulforhodamine B assay; settings: read-out: Activity; summary of the method: as §3
[7] = test system: ACHN; assay: Growth inhibition of human ACHN cells after 48 hrs by sulforhodamine B assay; summary of the method: as §2
[8] = test system: HCT-116; assay: Growth inhibition of human HCT116 cells after 48 hrs by sulforhodamine B assay; settings: HCT-116, 48 h; summary of the method: as §2
[9] = test system: OVCAR-3; assay: Growth inhibition of human OVCAR3 cells assessed as cell growth at 10^-5 M after 48 hrs by sulforhodamine B assay; settings: OVCAR-3, 48 h, read-out: Activity; summary of the method: as §4
[10] = test system: SK-OV-3; assay: Growth inhibition of human SKOV3 cells after 48 hrs by sulforhodamine B assay; settings: SK-OV-3, 48 h; summary of the method: as §1
[11] = test system: SN12C; assay: Growth inhibition of human SN12C cells after 48 hrs by sulforhodamine B assay; summary of the method: as §1
[12] = Growth inhibition of human Hs 578T cells assessed as cell growth at 10^-5 M after 48 hrs by sulforhodamine B assay; settings: read-out: Activity; summary of the method: as §3
[13] = test system: HL-60(TB); assay: Growth inhibition of human HL-60(TB) cells assessed as cell growth at 10^-5 M after 48 hrs by sulforhodamine B assay; settings: HL-60, 48 h, read-out: Activity
Summary of the method: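 NCI one-dose primary screen: compound added once at 10^-5 M, cultures incubated 48 h, end point by SRB protein-binding dye. Result given as percent growth of treated cells relative to untreated control cells, measured spectrophotometrically.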

[14] = test system: MOLT-4; assay: Growth inhibition of human MOLT4 cells after 48 hrs by sulforhodamine B assay; settings: MOLT-4, 48 h; summary of the method: as §1
[15] = test system: SN12C; assay: Growth inhibition of human SN12C cells assessed as cell growth at 10^-5 M after 48 hrs by sulforhodamine B assay; settings: read-out: Activity; summary of the method: as §4
[16] = test system: HCT-116; assay: Growth inhibition of human HCT116 cells assessed as cell growth at 10^-5 M after 48 hrs by sulforhodamine B assay; settings: HCT-116, 48 h, read-out: Activity; summary of the method: as §3
[17] = test system: OVCAR-4; assay: Growth inhibition of human OVCAR4 cells after 48 hrs by sulforhodamine B assay; settings: OVCAR-4, 48 h; summary of the method: as §1
[18] = test system: T47D; assay: Growth inhibition of human T47D cells after 48 hrs by sulforhodamine B assay
Summary of the method: (§5)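 NCI 60-cell panel, five concentrations (10-fold dilutions, 0.01–100 µM), 48 h continuous exposure; SRB protein stain read spectrophotometrically. Percent growth from time-zero, untreated-control and treated absorbances. GI50 is the concentration giving 50% lower net protein increase than control. Values beyond the tested range are reported as more or less than the highest or lowest concentration.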

[19] = test system: Malme-3M; assay: Growth inhibition of human MALME-3M cells assessed as cell growth at 10^-5 M after 48 hrs by sulforhodamine B assay; settings: read-out: Activity; summary of the method: as §3
[20] = test system: SNB-19; assay: Growth inhibition of human SNB19 cells after 48 hrs by sulforhodamine B assay; settings: SNB-19, 48 h; summary of the method: as §5
[21] = test system: BT-549; assay: Growth inhibition of human BT549 cells assessed as cell growth at 10^-5 M after 48 hrs by sulforhodamine B assay; settings: BT-549, 48 h, read-out: Activity; summary of the method: as §3
[22] = test system: UACC-257; assay: Growth inhibition of human UACC257 cells assessed as cell growth at 10^-5 M after 48 hrs by sulforhodamine B assay; settings: UACC-257, 48 h, read-out: Activity
Summary of the method: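 NCI primary one-dose screen: single concentration of 10^-5 M added to culture, 48 h incubation, SRB protein-dye endpoint. Percent growth of treated cells measured spectrophotometrically against untreated controls.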

[23] = test system: NCI-H322M; assay: Growth inhibition of human NCI-H322M cells after 48 hrs by sulforhodamine B assay; summary of the method: as §1
[24] = test system: HOP-62; assay: Growth inhibition of human HOP62 cells assessed as cell growth at 10^-5 M after 48 hrs by sulforhodamine B assay; settings: HOP-62, 48 h, read-out: Activity; summary of the method: as §3
[25] = test system: HOP-62; assay: Growth inhibition of human HOP62 cells after 48 hrs by sulforhodamine B assay; settings: HOP-62, 48 h; summary of the method: as §2
[26] = test system: NCI-H23; assay: Growth inhibition of human NCI-H23 cells after 48 hrs by sulforhodamine B assay; settings: NCI-H23, 48 h; summary of the method: as §1
[27] = read-out: LC50 (the source's name)

SMILES: COc1cc(/C=C/C(=O)c2ccc(NC(=O)CN3CCN(c4cc5c(cc4F)c(=O)c(C(=O)O)cn5C4CC4)CC3)cc2)cc(OC)c1OC
- GI50 [1]: 1.87 µM
- LC50 [1]: > 100 µM
- TGI [1]: 7.36 µM
- GI50 [2]: 0.3 µM
- LC50 (concentration giving 50% net cell kill) [2]: 6.98 µM
- TGI [2]: 1.17 µM
- growth at 10 µM [3]: -43.8%
- growth at 10 µM [4]: 2.17%
- growth at 10 µM [5]: 98.2%
- growth at 10 µM [6]: -13.7%
- GI50 [7]: 0.45 µM
- TGI [7]: 7.09 µM
- CC50 [7, 27]: > 100 µM
- GI50 [8]: 0.23 µM
- TGI [8]: 0.69 µM
- growth at 10 µM [9]: -25.8%
- GI50 [10]: 3.57 µM
- LC50 [10]: > 100 µM
- TGI [10]: > 100 µM
- GI50 [11]: 0.53 µM
- LC50 (lethal concentration, 50% net cell kill) [11]: > 100 µM
- TGI [11]: 12.2 µM
- growth at 10 µM [12]: 76.8%
- growth at 10 µM [13]: -33.7%
- GI50 [14]: 0.31 µM
- CC50 [14, 27]: > 100 µM
- growth at 10 µM [15]: 10.3%
- growth at 10 µM [16]: -88.2%
- GI50 [17]: 1.61 µM
- TGI [17]: 84.6 µM
- CC50 [17, 27]: > 100 µM
- GI50 [18]: 2.4 µM
- LC50 (concentration killing 50% of the cells present at time zero) [18]: > 100 µM
- TGI [18]: > 100 µM
- growth at 10 µM [19]: 31.4%
- GI50 [20]: 2.78 µM
- LC50 [20]: > 100 µM
- TGI [20]: > 100 µM
- growth at 10 µM [21]: -86.7%
- growth at 10 µM [22]: 30.8%
- GI50 [23]: 0.29 µM
- TGI [23]: 2.3 µM
- CC50 [23, 27]: > 100 µM
- growth at 10 µM [24]: 4.38%
- GI50 [25]: 0.36 µM
- LC50 (concentration killing 50% of starting cells) [25]: 56.9 µM
- TGI [25]: 11.4 µM
- GI50 [26]: 0.56 µM
- TGI [26]: 2.91 µM
- CC50 [26, 27]: 14.2 µM
